Measurements taken from ChEMBL document CHEMBL3826940, “Amphipathicity Determines Different Cytotoxic Mechanisms of Lysine- or Arginine-Rich Cationic Hydrophobic Peptides in Cancer Cells” (J Med Chem, 2016).
Calls of active or inactive are those of the source. The calls are words filed in the database; no cut-off is given here.

How the values were obtained:
HeLa [1] = assay: Cytotoxicity against human HeLa cells assessed as cell viability after 24 hrs by MTT assay; type: functional, cell-based
How it was run: (§1)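 MTT viability assay. Cells were seeded at 1 × 10^4 cells/well in complete medium and grown 24 h. Medium was replaced with fresh medium containing peptide over a concentration series and incubated 24 h. MTT (5 mg/mL) was added for 4 h, formazan was dissolved in DMSO, and A490 was read. IC50 was derived from mean ± SD of three independent experiments.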

[2] = Hemolytic activity in mouse RBC after 1 hr; type: ADME, cell-based, Erythrocyte; conditions: red blood cells
How it was run: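 Heparinized fresh mouse blood: RBCs were washed three times in 0.9% saline and diluted to 4.0 × 10^8 cells/mL. Peptides at various concentrations were incubated with the RBCs 1 h at 37 °C. After centrifugation at 1000 rpm for 10 min, supernatant absorbance was read at 540 nm, with 1% Triton X-100 set as 100% hemolysis.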

[3] = Drug uptake in plasma membrane of human HeLa cells at 5 uM after 2 to 30 mins using iridium dye labeled compound by confocal microscopic method; type: ADME, cell-based
How it was run: (§2)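 Peptides were labelled at the N-terminal His with [Ir(ppy)2(H2O)2]OTf: 200 μM each, mixed 1:1 in PBS, 2 h at 37 °C in the dark. HeLa cells (1 × 10^5 per dish, grown 24 h) were exposed to 5 μM labelled peptide. Live-cell confocal images were taken at 0, 5 and 15 min (excitation 403 nm, emission 500–560 nm).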

HeLa [4] = assay: Cytotoxicity against human HeLa cells assessed as cell mortality at 5 uM after 5 mins by Hoechst 33342/propidium iodide staining-based assay; type: functional
How it was run: (§3)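 HeLa cells treated with 5 μM peptide were co-stained with Hoechst 33342 (stains all nuclei) and propidium iodide (stains only membrane-compromised cells). Fluorescence imaging was done at time points up to 30 min.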

HeLa [5] = assay: Cytotoxicity against human HeLa cells assessed as lethality at 5 uM at 0 degC after 30 mins by MTT assay; type: functional, cell-based
How it was run: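 HeLa cells were incubated with peptide over a range of concentrations at 0 or 37 °C for 30 min. Lethality was then measured by MTT, with A490 read after DMSO solubilization.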

[6] = Cytotoxicity against HLF assessed as cell viability after 24 hrs by MTT assay; set-up: species or system Homo sapiens; conditions: Homo sapiens, HLF; how it was run: as §1
HUVEC [7] = assay: Cytotoxicity against HUVEC assessed as cell viability after 24 hrs by MTT assay; type: cell-based, Homo sapiens; conditions: Homo sapiens, HUVEC; how it was run: as §1
MCF7 [8] = assay: Cytotoxicity against human MCF7 cells assessed as cell viability after 24 hrs by MTT assay; type: functional, cell-based; conditions: MCF7, 24 h; how it was run: as §1
HeLa [9] = assay: Induction of morphological changes in human HeLa cells assessed as membrane leakage at 5 uM after 30 mins by microscopic method; type: functional, cell-based
How it was run: (§4)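 HeLa cells were co-incubated with 5 μM peptide for 30 min. Morphology was then examined under the microscope.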

[10] = Cytotoxicity against human 293T cells assessed as cell viability after 24 hrs by MTT assay; type: cell-based, HEK-293T; conditions: Homo sapiens, HEK-293T; how it was run: as §1
HeLa [11] = assay: Cytotoxicity against human HeLa cells assessed as cell mortality at 5 uM after 5 mins by MTT assay; type: functional, cell-based
HeLa [12] = assay: Induction of morphological changes in human HeLa cells assessed as membrane fragmentation at 5 uM after 30 mins by microscopic method; type: functional, cell-based; how it was run: as §4
HeLa [13] = assay: Induction of apoptosis in human HeLa cells assessed as caspase-3 activation at 5 uM measured up to 4 hrs by caspase-glo assay; type: functional, cell-based
How it was run: (§5)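 Cells in 96-well plates were exposed to 5 μM peptide for 5, 10, 15 or 30 min, or 1, 2, 3 or 4 h. Caspase-Glo 3/7 reagent was added, the plate shaken 30 s and incubated 2 h at room temperature, and luminescence was read.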

A549 [14] = assay: Cytotoxicity against human A549 cells assessed as cell viability after 24 hrs by MTT assay; type: functional, cell-based; conditions: A549, 24 h; how it was run: as §1
HeLa [15] = assay: Cytotoxicity against human HeLa cells assessed as lethality at 5 uM after 30 mins in presence of caspase-3 inhibitor Ac-DEVD-CHO by MTT assay; type: functional
How it was run: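 HeLa cells were seeded at 1 × 10^4 cells/well and grown 24 h. They were pretreated 30 min with 50 μM Ac-DEVD-CHO, then incubated with or without 5 μM peptide for 30 min. Survival was measured by MTT: 4 h with MTT, DMSO solubilisation, absorbance at 490 nm.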

HeLa [16] = assay: Induction of apoptosis in human HeLa cells assessed as viable cells at 5 uM after 15 mins by annexin V/FITC staining-based flow cytometric method (reference value: 99.8%); type: functional; conditions: 0.25 h, read-out: Activity
How it was run: (§6)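 Cells were grown 24 h in 6-well plates, then exposed to 5 μM peptide for 15 min. They were collected, washed twice with PBS, and stained with annexin V-FITC plus PI for 20 min at room temperature in the dark before flow cytometry.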

A549 [17] = assay: Selectivity index, ratio of IC50 for HLF to IC50 for human A549 cells
HeLa [18] = assay: Cytotoxicity against human HeLa cells assessed as cell mortality at 5 uM after 30 mins by Hoechst 33342/propidium iodide staining-based assay; type: functional; how it was run: as §3
HeLa [19] = assay: Selectivity index, ratio of IC50 for HLF to IC50 for human HeLa cells
HeLa [20] = assay: Induction of apoptosis in human HeLa cells assessed as caspase-3 activation at 5 uM after 5 mins by caspase-glo assay; type: functional, cell-based; how it was run: as §5
HeLa [21] = assay: Induction of apoptosis in human HeLa cells assessed as necrotic cells at 5 uM after 15 mins by annexin V/FITC staining-based flow cytometric method relative to control; type: functional; how it was run: as §6
HeLa [22] = assay: Cytotoxicity against human HeLa cells assessed as cell mortality at 5 uM after 6 hrs by MTT assay; type: functional, cell-based
HeLa [23] = assay: Induction of apoptosis in human HeLa cells assessed as early apoptotic cells at 5 uM after 15 mins by annexin V/FITC staining-based flow cytometric method (reference value: 0.1%); type: functional; how it was run: as §6
A549 [24] = assay: Induction of reactive oxygen species generation in human A549 cells at 5 uM after 30 mins by DCFH-DA staining-based fluorescence assay; type: functional, cell-based
How it was run: (§7)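 Cells in 96-well plates were loaded with DCFH-DA for 20 min at 37 °C, then treated with or without 5 μM peptide for 30 min. After a PBS wash, DCF fluorescence was read at 485/535 nm and expressed as fold change versus untreated cells.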

A549 [25] = assay: Selectivity index, ratio of IC50 for human 293T cells to IC50 for human A549 cells; type: functional
MCF7 [26] = assay: Selectivity index, ratio of IC50 for HUVEC to IC50 for human MCF7 cells
A549 [27] = assay: Selectivity index, ratio of IC50 for HUVEC to IC50 for human A549 cells
[28] = Induction of reactive oxygen species generation in HLF at 5 uM after 30 mins by DCFH-DA staining-based fluorescence assay; conditions: human, 0.5 h; how it was run: as §7
HeLa [29] = assay: Induction of apoptosis in human HeLa cells assessed as caspase-3 cleavage at 5 uM after 5 mins by Western blot method; type: functional, cell-based
How it was run: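 HeLa cells (8 × 10^5 per 100 mm dish, grown 24 h) were exposed to 5 μM peptide for 5, 10 or 15 min. Lysates (with 1 mM PMSF) were run on 15% SDS-PAGE and blotted to PVDF. Blots were probed overnight at 4 °C with rabbit monoclonal anti-cleaved caspase-3, then HRP goat anti-rabbit, and detected by ECL with actin as loading control.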

HeLa [30] = assay: Selectivity index, ratio of IC50 for human 293T cells to IC50 for human HeLa cells; type: functional
HeLa [31] = assay: Cytotoxicity against human HeLa cells assessed as lethality at 5 uM after 30 mins by MTT assay; type: functional
How it was run: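 HeLa cells were grown in DMEM with 10% FBS and seeded at 1 × 10^4 cells/well, then grown 24 h. Medium was replaced with fresh medium containing 5 μM peptide for 30 min. MTT was added for 4 h and formazan was dissolved in DMSO (10 min, 37 °C). Lethality was read as absorbance at 490 nm.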

[32] = Induction of reactive oxygen species generation in human 293T cells at 5 uM after 30 mins by DCFH-DA staining-based fluorescence assay; type: cell-based; conditions: hek-293t, 0.5 h; how it was run: as §7
HeLa [33] = assay: Induction of reactive oxygen species generation in human HeLa cells at 5 uM after 30 mins by DCFH-DA staining-based fluorescence assay; type: functional, cell-based; how it was run: as §7
[34] = Drug uptake in cytoplasm of human HeLa cells at 5 uM after 2 to 30 mins using iridium dye labeled compound by confocal microscopic method; type: ADME, cell-based; how it was run: as §2
HeLa [35] = assay: Induction of apoptosis in human HeLa cells assessed as caspase-3 activation at 5 uM after 1 to 4 hrs by caspase-glo assay; type: functional, cell-based; how it was run: as §5
HUVEC [36] = assay: Induction of reactive oxygen species generation in HUVEC at 5 uM after 30 mins by DCFH-DA staining-based fluorescence assay; type: cell-based; conditions: human, 0.5 h; how it was run: as §7
HeLa [37] = assay: Induction of shrinkage of human HeLa cells at 5 uM after 30 mins by microscopic method; type: functional, cell-based; how it was run: as §4
HeLa [38] = assay: Induction of morphological changes in human HeLa cells at 5 uM after 30 mins by microscopic method; type: functional, cell-based; how it was run: as §4
HeLa [39] = assay: Selectivity index, ratio of IC50 for HUVEC to IC50 for human HeLa cells
MCF7 [40] = assay: Selectivity index, ratio of IC50 for HLF to IC50 for human MCF7 cells
HeLa [41] = assay: Induction of appearance of rounded human HeLa cells at 5 uM after 30 mins by microscopic method; type: functional, cell-based; how it was run: as §4
HeLa [42] = assay: Induction of apoptosis in human HeLa cells assessed as late apoptotic cells at 5 uM after 15 mins by annexin V/FITC staining-based flow cytometric method relative to control; type: functional; how it was run: as §6
MCF7 [43] = assay: Selectivity index, ratio of IC50 for human 293T cells to IC50 for human MCF7 cells; type: functional
MCF7 [44] = assay: Induction of reactive oxygen species generation in human MCF7 cells at 5 uM after 30 mins by DCFH-DA staining-based fluorescence assay; type: functional, cell-based; how it was run: as §7

In the case of H-HGGRLLRLLRRLLRLLR-NH2, the IC50 (HeLa [1]) is reported as 3.7 µM, the HC50 at 1 h [2] is reported as 2900 nM and the Drug uptake [3] is reported as “Active”. The Activity (HeLa [4]) was “Active”, the Activity (HeLa [5]) was “Active” and the IC50 [6] was 6.3 µM. For the same compound, the IC50 (HUVEC [7]) was 8.4 µM, the IC50 (MCF7 [8]) was 2.5 µM and the Activity (HeLa [9]) was “Active”. The IC50 [10] was 9.6 µM, the Activity (HeLa [11]) was “Active” and the Activity (HeLa [12]) was “Active”. For the same compound, the Activity (HeLa [13]) was “inactive” and the IC50 (A549 [14]) was 4.3 µM.
For `CC(C)C[C@H](NC(=O)[C@H](CCCNC(=N)N)NC(=O)[C@H](CC(C)C)NC(=O)[C@H](CC(C)C)NC(=O)[C@H](CCCNC(=N)N)NC(=O)[C@H](CCCNC(=N)N)NC(=O)[C@H](CC(C)C)NC(=O)[C@H](CCCNC(=N)N)NC(=O)[C@H](CC(C)C)NC(=O)[C@H](CC(C)C)NC(=O)[C@H](CCCNC(=N)N)NC(=O)[C@H](CC(C)C)NC(=O)[C@H](CC(C)C)NC(=O)[C@H](CCCNC(=N)N)NC(=O)CNC(=O)CNC(=O)[C@@H](N)Cc1cnc[nH]1)C(N)=O`, the Activity (HeLa [15]) was 20%, the viability at 5 µM (HeLa [16]) was 46.3% and the IC50 (HeLa [1]) was 4.2 µM. For the same compound, the HC50 at 1 h [2] was greater than 200000 nM, the “Ratio IC50” value (A549 [17]) was 4 and the Activity (HeLa [18]) was “Active”. The “Ratio IC50” value (HeLa [19]) was 4, the Activity (HeLa [20]) was “Active” and the Activity (HeLa [21]) was 0.1%. For the same compound, the Activity (HeLa [4]) was “inactive”, the Activity (HeLa [22]) was “Active” and the Activity (HeLa [23]) was 45.9%. For the same compound, the Activity (HeLa [5]) was “inactive”, the Activity (A549 [24]) was “Active” and the IC50 [6] was 21.4 µM. The “Ratio IC50” value (A549 [25]) was 4, the “Ratio IC50” value (MCF7 [26]) was 4 and the “Ratio IC50” value (A549 [27]) was 4. For the same compound, the Activity [28] was “Non-toxic”, the Activity (HeLa [29]) was “Active” and the “Ratio IC50” value (HeLa [30]) was 4. The Activity (HeLa [31]) was 56%, the IC50 (HUVEC [7]) was 19 µM and the Activity [32] was “Non-toxic”. For the same compound, the Activity (HeLa [33]) was “Active”, the Drug uptake [34] was “Active” and the IC50 (MCF7 [8]) was 4.5 µM. For the same compound, the Activity (HeLa [35]) was “inactive”, the Activity (HUVEC [36]) was “Non-toxic” and the Activity (HeLa [37]) was “Active”. The Activity (HeLa [38]) was “inactive”, the IC50 [10] was 41.6 µM and the Activity (HeLa [11]) was “inactive”. The “Ratio IC50” value (HeLa [39]) was 4, the “Ratio IC50” value (MCF7 [40]) was 4 and the Activity (HeLa [41]) was “Active”. For the same compound, the Activity (HeLa [42]) was 7.7%, the “Ratio IC50” value (MCF7 [43]) was 4 and the IC50 (A549 [14]) was 4.8 µM. For the same compound, the Activity (MCF7 [44]) was “Active”.
